Experimental data gathered from unrelated publications.
Each line is one published result; the experiments were not run side by side.
Cell line: HL-60
Read-out: cell growth or viability

`COc1cc([C@@H]2c3cc4c(cc3[C@@H](O[C@@H]3O[C@@H]5CO[C@@H](C)O[C@H]5[C@H](O)[C@H]3O)[C@H]3COC(=O)[C@H]23)OCO4)cc(OC)c1O` has an IC50 of 0.3 µM (MTS; 72 h).
`O=c1cc(OCc2cc(-c3ccccc3)no2)c2ccccc2o1` has an IC50 of over 100 µM (MTS; 72 h).
`COc1ccc(Nc2ncnc3c2ncn3Cc2ccc(C(=O)Nc3ccccc3N)cc2)cc1` has an IC50 of 4.12 µM (MTT; 72 h).
`O=C(CSc1nc2ccccc2s1)N/N=C/c1ccc(OCC(=O)Nc2cccc(Br)c2)cc1` gave an IC50 of over 100 µM (MTS; 72 h).
The IC50 of `FC(F)(F)c1ccc(-c2cc(CNc3cccc4cccnc34)on2)cc1` is reported as over 100 µM (MTS; 72 h).
With `COc1cc([C@@H]2c3cc4c(cc3[C@@H](O[C@@H]3O[C@@H]5CO[C@@H](C)O[C@H]5[C@H](O)[C@H]3O)[C@H]3COC(=O)[C@H]23)OCO4)cc(OC)c1O` the IC50 was 1.22 µM (XTT; 75 h).
The IC50 of `COc1ccc(Nc2ncnc3c2ncn3Cc2ccc(C(=O)NO)cc2)cc1` is reported as 1.98 µM (MTT; 72 h).
`O=c1cc(OCc2cc(-c3ccc(C(F)(F)F)cc3)no2)c2ccccc2o1` has an IC50 of over 100 µM (MTS; 72 h).
`O=C(NO)c1ccc(Cn2cnc3c(Nc4cccc([N+](=O)[O-])c4)ncnc32)cc1` gave an IC50 of 1.86 µM (MTT; 72 h).
The IC50 of `FC(F)(F)c1cc(OCc2cc(-c3ccccc3)no2)c2ccccc2n1` is reported as over 100 µM (MTS; 72 h).
The IC50 of `O=C(NO)c1ccc(Cn2cnc3c(Nc4ccc(Br)cc4F)ncnc32)cc1` is reported as 5.98 µM (MTT; 72 h).
`O=C(CSc1nc2ccccc2s1)N/N=C/c1ccc(OCC(=O)Nc2ccc([N+](=O)[O-])cc2)cc1` has an IC50 of 16.1 µM (MTS; 72 h).
